Measles CPE: protection of cells from measles virus; Measles virus-infected cells, CPE protection, absorbance; protection (pct of control), % at 4 µM; 140,000 tested, 1.5% active; in the data active means protection mostly above about 24%, no sharp cut-off; inactive means mostly below about 26%
Mdm2 ligase inh: inhibitors of human Mdm2 E3 ubiquitin ligase; Q00987; cell-based MDM2 ubiquitination luciferase reporter, 2 h; 0 = plate control, 100 = twice control, blank-subtracted; signal enhancement, % at 5 µM; 210,000 tested, 0.11% active; AID 1230;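 active means signal enhancement of 30% or more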;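 further: luminescence tracks abundance of the self-degrading MDM2-luciferase fusion protein; higher signal means inhibition of MDM2 E3 ligase activity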
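test system = mammalian cells stably expressing self-ubiquitinating, self-degrading MDM2 E3–luciferase fusion | quantity = 2000 cells/well | incubation = cell settling 4 h, compound treatment 2 h, both 37 °C | signal = luminescence with SteadyLite reagent, 15 min at room temperature | evaluation = % enhancement relative to plate controls after blank subtraction | benchmarks = plate controls and plate blanks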
NPY-Y1 antag: NPY-Y1 (human) receptor antagonism | HEK293-CNG Y1 cells, membrane potential fluorescence; NPY at EC95, then isoproterenol | P25929 | inhibition, % at 3.6 µM | 200,000 tested, 1% active | AID 1040;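 active means inhibition above the campaign mean inhibition of all tested compounds plus 3 SD, cut at about 20% in these data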
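Material: HEK293 Y1/CNG channel cell line | Also added: NPY (25 nM), isoproterenol (1 µM), Ro 20-1724 (25 µM) | Compound: One concentration, 3.6 µM, in 0.4% DMSO | Schedule: 3 h dye uptake, 1 h room-temperature compound, 45 min post-isoproterenol | Signal: Membrane-potential fluorescent dye readout | Read-out: % inhibition of NPY effect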
NPY-Y2 PAM-ag: potentiates or activates human NPY-Y2 receptor. activation, % at 3.6 µM. P49146. 220,000 tested, 0.45% active. cells expressing NPY-Y2, potentiator/agonist read-out; in the data active means activation above about 27%;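 further: cells stimulated with NPY near EC25 plus isoproterenol at EC100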
Target sequence (P49146 whole entry, looked up): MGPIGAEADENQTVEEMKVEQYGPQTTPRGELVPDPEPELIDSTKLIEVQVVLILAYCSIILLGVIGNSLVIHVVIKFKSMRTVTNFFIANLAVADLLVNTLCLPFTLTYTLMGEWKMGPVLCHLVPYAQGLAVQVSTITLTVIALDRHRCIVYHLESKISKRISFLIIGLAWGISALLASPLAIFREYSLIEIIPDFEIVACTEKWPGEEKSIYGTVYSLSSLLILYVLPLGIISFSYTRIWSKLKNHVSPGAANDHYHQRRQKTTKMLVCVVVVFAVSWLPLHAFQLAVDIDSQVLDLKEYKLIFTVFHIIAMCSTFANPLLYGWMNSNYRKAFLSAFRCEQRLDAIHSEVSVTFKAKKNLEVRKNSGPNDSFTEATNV
NPY1 pot ag: human NPY-Y1 potentiation or agonism, primary screen; P25929; NPY-Y1 expressing cells, potentiator/agonist activation; activation, % at 3.6 µM; 220,000 tested, 0.37% active; in the data active means activation above about 33%, passing the limit was not always enough;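 further: cells stimulated with NPY at EC10 then isoproterenol at EC100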
NPY Y2 blocker: antagonists of human neuropeptide Y receptor Y2. NPY-Y2 expressing cells, antagonist mode. inhibition, % at 2.7 µM. 140,000 tested, 0.99% active. P49146. AID 793; in the data active means inhibition above about 17%
Hits are given with their value; - = inactive; . = no result given. Sampled rows, rich in hits. Any-hit rate of the full collection: about 2.8%.

SMILES	Measles CPE	Mdm2 ligase inh	NPY-Y1 antag	NPY-Y2 PAM-ag	NPY1 pot ag	NPY Y2 blocker
O=c1cc(/C=C/c2ccccc2)oc2ccccc12	-	-	-	-	-	-
Cc1cccc(/N=C/c2c(O)n(Cc3ccc4c(c3)OCO4)c(=O)c3ccccc23)n1	.	-	-	-	-	.
C=CCS/C(N)=N\N=C\c1cc(Br)cc([N+](=O)[O-])c1O	.	-	.	-	-	.
COc1ccc(OC)c(Nc2nc3nonc3nc2N2CCCCC2)c1	-	-	-	-	-	-
C/C(=N\NC(=O)c1nn(C)cc1Br)c1cccc(NC(=O)C(C)(C)C)c1	-	-	-	41	103	-
CC(C)CC(NC(=O)C(CO)NC(=O)C1CCC(=O)N1)C(N)=O (stereo unspecified)	.	-	-	-	-	.
CCn1cc(Cl)c(C(=O)Nc2ccccc2C(N)=O)n1	.	-	-	-	-	.
Cc1cccc2cc(CN(CC3CCCO3)C(=S)NCc3ccco3)c(=O)[nH]c12 (stereo unspecified)	31	-	-	-	-	-
CCc1cc(C=C(Cl)Cl)oc(=O)c1C	56	-	-	-	-	-
Cc1ccc(C(=O)Nc2ccc(Cl)cc2C)c(Cl)c1	.	-	-	-	-	.
CC(C)(C)N=C1C([N+](=O)[O-])=CC=C2C1=NC1(CCCCC1)N2O	-	-	-	-	-	-
Cc1ccc(N=C(NOCc2ccc(Cl)cc2Cl)c2nonc2N)c(C)c1	-	-	32	-	-	21
CC(NC(=O)c1ccc(Br)o1)c1ccccc1 (stereo unspecified)	.	-	-	-	-	.
CCN1C(=O)C(NC(C)=O)c2cc(OC)ccc21 (stereo unspecified)	-	-	-	-	-	-
Brc1ccc(-c2csc(N3CCOCC3)n2)cc1	.	-	-	-	-	.
COc1c2c(nc3occc13)C(CCC(C)(C)O)(OC)C(O)CC2 (stereo unspecified)	76.0	-	-	-	-	-
Cc1ccc(NC(=O)C2CCCN(S(=O)(=O)c3cnc[nH]3)C2)c(Br)c1 (stereo unspecified)	29.4	-	-	-	-	-
Cc1ccc2c(CSc3nc4ccccc4c(=O)n3CCCO)cc(=O)oc2c1C	-	.	31	-	-	28
Cc1ccccc1N=C(NOCc1ccc(Cl)cc1Cl)c1nonc1N	-	-	33	-	-	30
Cc1ccoc1C(=O)NCc1occc1C(=O)O	41	-	-	-	-	-
COc1ccccc1N1CCN(C(CNS(=O)(=O)c2ccccc2)c2cccnc2)CC1 (stereo unspecified)	33.1	-	-	-	-	-
CC1=NC(C(F)(F)F)(C(F)(F)F)C2=C(CC(C)(C)CC2=O)N1Cc1ccco1	-	-	-	-	-	-
COC(=O)c1cc(Br)c(=O)n(Cc2ccc(C(=O)O)cc2)c1	32	-	-	-	-	-
O=C(Nc1ccncc1)C1CCC(CNS(=O)(=O)c2cccc3nsnc23)CC1 (stereo unspecified)	.	-	.	-	-	.
COc1ccc2[nH]c(=O)c(CN(Cc3ccco3)Cc3nnnn3Cc3ccccc3)cc2c1	-	-	-	-	-	-
SMILES	Measles CPE	Mdm2 ligase inh	NPY-Y1 antag	NPY-Y2 PAM-ag	NPY1 pot ag	NPY Y2 blocker
CCOC(=O)c1cnc(-n2nc(C)cc2C)nc1NC	-	-	-	-	-	-
COc1cc(S(=O)(=O)N(C)C2CCCCC2)c(C)cc1C	.	-	-	-	-	.
CC(=O)NCCn1c(SCc2ccccc2F)nc2ccccc2c1=O	-	-	-	102	77	-
OCCN(/C=N/c1nc(-c2ccc(Br)cc2)cs1)CCO	32	-	-	-	-	-
COc1ccc([C@@H]2Sc3cc(OC)ccc3N(CCN(C(C)C)C(C)C)C(=O)[C@H]2OC(C)=O)cc1	48	.	-	-	-	-
O=C(OCc1nnc(-c2ccccc2)o1)c1ccc(Cl)cc1	.	-	-	-	-	.
COc1cccc2cc(C(=O)N3C(C)CCCC3C)c(=O)oc12 (stereo unspecified)	18.6	-	-	-	-	-
O=C(N/N=C\CCc1ccccc1)c1ccco1	57	-	-	-	-	-
COc1cccc(NC(=O)COC(=O)CC(NC(N)=O)c2ccc(Cl)cc2)c1 (stereo unspecified)	.	.	.	-	-	.
O=c1[nH]c(=O)n(CCO)c2nnn(Cc3ccccc3)c12	29.9	-	-	-	-	-
O=C(Nc1nc(-c2ccccn2)cs1)c1ccc(Br)s1	-	45	-	-	-	-
CCOC(=O)C1=C(CC)OC(N)=C(C#N)C1c1cc(OC)ccc1OC (stereo unspecified)	-	-	-	-	-	-
c1ccc(-c2nc(NCC3CCCO3)c3oc4ccccc4c3n2)cc1 (stereo unspecified)	79.9	-	-	-	-	-
CCOC(=O)C1(Cc2ccccc2Cl)CCN(C(=O)c2cnccn2)CC1	.	-	-	-	-	.
CC(C)(C)c1cc[n+](CC(=O)Nc2cc(C(F)(F)F)ccc2N2CCOCC2)cc1	.	-	-	-	-	.
Cc1cnc(C(=O)NCCc2ccc(S(=O)(=O)NC(=O)NC3CCCCC3)cc2)cn1	84	.	-	-	-	-
CCCn1c(N2CCN(C)CC2)nc2c1c(=O)[nH]c(=O)n2C	-	-	-	-	-	-
COc1ccc(C/C(C)=N/NC(=S)Nc2ccc(C)c(C)c2)cc1	20	-	-	-	-	-
COC(=O)[C@@]1(Cc2ccc(OC)cc2)[C@H]2c3cc(C(=O)N(C)C)n(CCc4ccc(OC)c(Br)c4)c3C[C@H]2CN1C(=O)c1ccccc1	-	.	-	-	-	-
CCN1CC(c2ccccc2)C(c2ccc(Cl)cc2)=N1 (stereo unspecified)	-	-	-	-	-	-
CCCNS(=O)(=O)c1cccc(C(=O)NC2CCCc3ccccc32)c1 (stereo unspecified)	41	-	-	-	-	-
C=CCc1ccc(O)c(-c2ccc(O)c(CC=C)c2)c1	.	-	-	-	-	.
CC1=C(C)CC(C(=O)Nc2ccc3c(c2)OCO3)C(C(=O)O)C1 (stereo unspecified)	.	-	-	-	-	.
Cc1cccc2sc(NNC(=O)c3ccc4c(c3)OCCO4)nc12	37	.	-	-	-	-
CCCCn1c(N)c(N(CCC(C)C)C(=O)COC(=O)c2ccco2)c(=O)[nH]c1=O	31.1	-	-	-	-	-

High-throughput results (PubChem BioAssay)
